Active and inactive are the calls of the source. The rule behind the calls is not given here.
Legend:
[1] = system: Aphis; experiment: Insecticidal activity against Aphis medicagini at 250 mg/L; assay type: functional
In short: (§1)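 Groups of 10 of each species were placed in glass Petri dishes and sprayed with test solution using a Potter sprayer. After air-drying, they were held under normal rearing conditions. Mortality at 72 h was taken from the number and size of live larvae relative to untreated controls.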

[2] = system: Radish; experiment: Inhibition of root growth of Raphanus sativus at 100 mg/L; assay type: functional
In short: (§2)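 Seeds of each species were grown in Petri dishes with 10 seeds per dish, at 28 °C, 70–80% RH, 16:8 h light:dark photoperiod and 3000 lx light for 5 days. Root and stem lengths were measured for the 10 seeds and averaged. Each test and its controls were run in three replicates, and the data were given probit analysis.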

[3] = system: Echinochloa crus-galli; experiment: Inhibition of stem growth of Echinochloa crus-galli at 100 mg/L; assay type: functional; in short: as §2
[4] = system: Triticum aestivum; experiment: Herbicidal activity against Triticum aestivum at 450 g ai/ha in greenhouse in vivo test; assay type: functional, organism-based
[5] = system: Sorghum bicolor; experiment: Inhibition of root growth of Sorghum bicolor at 100 mg/L; assay type: functional; in short: as §2
[6] = system: Brassica rapa subsp. oleifera; experiment: Inhibition of root growth of Brassica campestris at 100 mg/L; assay type: functional; in short: as §2
[7] = system: Tetranychus cinnabarinus; experiment: Insecticidal activity against Tetranychus cinnabarinus at 250 mg/L; assay type: functional; in short: as §1
[8] = system: Radish; experiment: Inhibition of stem growth of Raphanus sativus at 100 mg/L; assay type: functional; in short: as §2
[9] = system: Radish; experiment: Herbicidal activity against Raphanus sativus at 450 g ai/ha in greenhouse in vivo test; assay type: functional, organism-based
[10] = system: Cucumis sativus; experiment: Inhibition of stem growth of Cucumis sativus at 100 mg/L; assay type: functional; in short: as §2
[11] = system: Echinochloa crus-galli; experiment: Herbicidal activity against Echinochloa crus-galli at 450 g ai/ha in greenhouse in vivo test; assay type: functional, organism-based
[12] = system: Brassica rapa subsp. oleifera; experiment: Herbicidal activity against Brassica campestris at 450 g ai/ha in greenhouse in vivo test; assay type: functional, organism-based
[13] = system: Sorghum bicolor; experiment: Herbicidal activity against Sorghum bicolor at 450 g ai/ha in greenhouse in vivo test; assay type: functional, organism-based
[14] = system: Triticum aestivum; experiment: Inhibition of stem growth of Triticum aestivum at 100 mg/L; assay type: functional; in short: as §2
[15] = system: Cucumis sativus; experiment: Herbicidal activity against Cucumis sativus at 450 g ai/ha in greenhouse in vivo test; assay type: functional, organism-based
[16] = system: Echinochloa crus-galli; experiment: Inhibition of root growth of Echinochloa crus-galli at 100 mg/L; assay type: functional; in short: as §2
[17] = system: Brassica rapa subsp. oleifera; experiment: Inhibition of stem growth of Brassica campestris at 100 mg/L; assay type: functional; in short: as §2
[18] = system: Cucumis sativus; experiment: Inhibition of root growth of Cucumis sativus at 100 mg/L; assay type: functional; in short: as §2
[19] = system: Triticum aestivum; experiment: Inhibition of root growth of Triticum aestivum at 100 mg/L; assay type: functional; in short: as §2
[20] = system: Sorghum bicolor; experiment: Inhibition of stem growth of Sorghum bicolor at 100 mg/L; assay type: functional; in short: as §2

Compound	Activity [1] [%]	inhibition at 100 µg/mL [2] [%]	inhibition at 100 µg/mL [3] [%]	Activity [4]	inhibition at 100 µg/mL [5] [%]	inhibition at 100 µg/mL [6] [%]	Activity [7] [%]	inhibition at 100 µg/mL [8] [%]	Activity [9]	inhibition at 100 µg/mL [10] [%]	Activity [11]	Activity [12]	Activity [13]	inhibition at 100 µg/mL [14] [%]	Activity [15]	inhibition at 100 µg/mL [16] [%]	inhibition at 100 µg/mL [17] [%]	inhibition at 100 µg/mL [18] [%]	inhibition at 100 µg/mL [19] [%]	inhibition at 100 µg/mL [20] [%]
COc1cc(-n2nnn(C)c2=O)c(Cl)cc1Cl	0	0	30	inactive	70	0	100	0	inactive	60	inactive	inactive	inactive	50	inactive	30	0	60	70	30
CCCCCCCCSc1nnc(Cn2nnn(-c3ccc(Cl)cc3)c2=O)o1	3.3	0	0	inactive	0	0	2.9	0	inactive	0	inactive	inactive	inactive	0	inactive	0	0	0	0	0
CCOC(=O)CSc1nnc(Cn2nnn(-c3ccc(Cl)cc3)c2=O)o1	0	50	0	inactive	0	50	2.9	0	inactive	0	inactive	inactive	inactive	0	inactive	0	60	0	0	0
C=CCSc1nnc(Cn2nnn(-c3ccc(Cl)cc3)c2=O)s1	0	40	70	inactive	60	60	72.9	40	inactive	0	inactive	inactive	inactive	40	inactive	60	40	0	50	0
O=c1n(Cc2nnc(SCc3ccccc3F)s2)nnn1-c1ccc(Cl)cc1	18.6	80	70	inactive	70	80	0	60	inactive	70	inactive	inactive	inactive	80	inactive	60	70	70	80	70

Reference: ChEMBL document CHEMBL1142895, “Discovery of a new insecticide lead by optimizing a target-diverse scaffold: tetrazolinone derivatives” (2007)
